The source of these data is ChEMBL document CHEMBL5032499, “A Druglike Small Molecule that Targets r(CCUG) Repeats in Myotonic Dystrophy Type 2 Facilitates Degradation by RNA Quality Control Pathways” (J Med Chem, 2021).

By pIC50 is commonly meant the negative decadic logarithm of the IC50, by convention in mol/L. Usually pKd stands for −log10 of the Kd, conventionally taken in molar units. A word on the inhibition: it is how much of the control response was suppressed.

pIC50, pKd: −log10 of the molar value. The source made the active and inactive calls. No cut-off for these calls is given here.

Series [1] deals with Fibroblast. The experiment in a line: Cytotoxicity against DM2 patient derived fibroblast assessed as cell viability upto 20 uM incubated for 48 hrs by Cell Titre-Glo assay. Type of series: cell-based. To be noted: human. The gist of the method:
(§1)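 DM2 patient-derived fibroblasts were grown in high-glucose DMEM with 20% FBS at 37 °C, 5% CO2. After 48 h of compound treatment, viability was read as CellTiter-Glo luminescence after 10 min at room temperature (n = 6 replicates, one independent experiment).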

Series [2] in a line: Induction of disruption of r(CCUG)12-MBNL1 complex (unknown origin) incubated for 15 mins by TR-FRET assay. The arrangement: species or system Homo sapiens. A digest of the protocol: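 Biotinylated r(CCUG)12 was folded at 60 °C for 5 min in 20 mM HEPES pH 7.5, 110 mM KCl, 10 mM NaCl. It was then brought to assay buffer (plus 2 mM MgCl2, 2 mM CaCl2, 5 mM DTT, 0.1% BSA, 0.5% Tween-20) and preincubated 15 min with MBNL1-His6 (final 80 nM RNA, 60 nM protein). Compound was added for 15 min, then streptavidin-XL665 (40 nM) and anti-His6-Tb (0.44 ng/μL) for 30 min at room temperature. TR-FRET 545/665 ratios were read; IC50 was taken from dose-response fits.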
On the technique in general: Time-resolved FRET reads energy transfer from a long-lived donor to a nearby acceptor.

The species entered for series [3] is Homo sapiens. Briefly: Binding affinity to r(GACAGCCUGCUGUC)2 (unknown origin) duplex assessed as resonance shift in H6 and H8 protons of RNA […] by 1D NMR spectroscopy. A digest of the protocol: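 For 1D NMR, RNA at 100 μM in 100% D2O was titrated with compound at 0.5, 1.0, 1.5 and 2.0 compound:RNA molar ratios, each in a separate sample.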
For series [4], the species on record is Homo sapiens. The experiment in a line: Binding affinity to r(GACAGCCUGCUGUC)2 duplex (unknown origin) assessed as positive phase signal at 300 uM by waterLOGSY NMR spectroscopy. The gist of the method:
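For WaterLOGSY NMR, each compound at 300 μM was run alone or with 15 μM RNA (20:1 compound:RNA) in H2O containing 5% D2O by volume.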

Series [5] can be described thus: Binding affinity to r(CCUG)12 (unknown origin) assessed as apparent dissociation constant incubated for 30 mins by microscale thermophoresis. The arrangement: species or system Homo sapiens. To be noted: read-out: Kd(app). A digest of the protocol: (§2)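 Microscale thermophoresis with Cy5-labeled RNA (5 nM) folded in 8 mM Na2HPO4 pH 7.0, 185 mM NaCl, 1 mM EDTA at 60 °C for 5 min, then slowly cooled. The RNA was added to 1:1 serial compound dilutions in the same buffer, giving 0.05% Tween-20 final, and held 30 min at room temperature. Kd was fit to a quadratic binding equation; values are the mean of two independent experiments.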
(Microscale thermophoresis detects binding through changes in fluorescence in a small temperature gradient.)

Series [6] has as its system Fibroblast. The experiment in a line: Effect on CNBP mature mRNA level in DM2 patient derived fibroblast at 0.2 to 5 uM by RT-qPCR analysis. The format is functional, tissue-based. The settings on record: Homo sapiens, dose 0.2-5 µM. A digest of the protocol:
(§3)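 DM2 patient fibroblasts (DMEM, 20% FBS) were treated at 40% confluency for 48 h. Total RNA was then extracted and transcript levels were measured by RT-qPCR, normalized to GAPDH (n = 6 replicates per concentration, 2 independent experiments).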
For orientation: Quantitative PCR measures a nucleic acid by following its amplification.

In series [7] the test system is Fibroblast. The experiment in a line: Reduction in CNBP intron 1 level in DM2 patient derived fibroblast at 1 uM by RT-qPCR analysis. To be noted: Homo sapiens. Type of series: functional, tissue-based. A digest of the protocol: as §3
For series [8], the species on record is Homo sapiens. Briefly: Inhibition of r(CCUG)12-MBNL1 complex formation (unknown origin) assessed as rescue of IR exon 11 splicing defect at 5 uM by RT-PCR analysis. The arrangement: scale not given: the % may be the effect or the level left. A digest of the protocol:
(§4)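 DM2 patient fibroblasts were treated at ~40% confluency for 48 h. About 1 μg of total RNA was reverse transcribed, and IR exon 11 was PCR-amplified for 35 cycles (95 °C/58 °C/72 °C). Products were resolved on 2% agarose stained with ethidium bromide and quantified by densitometry. Percent rescue was calculated as (DM2 untreated − treated exclusion)/(DM2 untreated − WT exclusion) × 100.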

The nature of series [9]: Binding affinity to Base-paired RNA (unknown origin) assessed as dissociation constant incubated for 30 mins by microscale thermophoresis. The arrangement: species or system Homo sapiens. A digest of the protocol:
as §2

Series [10] concerns Fibroblast. The experiment in a line: Reduction in CNBP intron 1 level in DM2 patient derived fibroblast at 5 uM by RT-qPCR analysis. The format is functional, tissue-based. The settings on record: Homo sapiens. A digest of the protocol: as §3
Series [11] deals with Fibroblast. The experiment in a line: Effect on CNBP mature mRNA level in wild type human fibroblast at 0.2 to 5 uM by RT-qPCR analysis. The format is functional, tissue-based. The settings on record: dose 0.2-5 µM. The gist of the method:
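Wild-type GM07492 fibroblasts were grown in MEM with 10% FBS. They were treated at 40% confluency for 48 h, and total RNA was extracted. Transcript level was measured by RT-qPCR normalized to GAPDH (n = 6 per concentration, 2 independent experiments).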

The test system of series [12] is Fibroblast. The experiment in a line: Cytotoxicity against DM2 patient derived fibroblast assessed as cell viability at 5 uM incubated for 48 hrs by Cell Titre-Glo assay. Type of series: cell-based. The settings on record: human. The gist of the method:
as §1

The test system of series [13] is Fibroblast. The experiment in a line: Effect on IR exon 11 exclusion in wild type human fibroblast at 0.2 to 5 uM by RT-qPCR analysis. The format is functional, tissue-based. The settings on record: dose 0.2-5 µM.
In series [14] the test system is Fibroblast. The experiment in a line: Inhibition of r(CCUG)12-MBNL1 complex formation in DM2-patient derived fibroblast assessed as reduction in complex in nuclear foci per cell at 5 uM by immunofluorescence imaging analysis. Type of series: tissue-based. The settings on record: Homo sapiens.
Series [15] relates to Fibroblast. Briefly: Effect on MAP4K4 exon 22a splicing in DM2-patient derived fibroblast. Type of series: tissue-based. To be noted: Homo sapiens.
For series [16], the species on record is Homo sapiens. The experiment in a line: Inhibition of r(CCUG)12-MBNL1 complex formation (unknown origin) assessed as rescue of IR exon 11 splicing defect at 1 uM by RT-PCR analysis. The arrangement: scale not given: the % may be the effect or the level left. The gist of the method: as §4

In the case of `COc1ccc(Nc2nc(NCCCO)c3ccccc3n2)cc1`, the Activity result in the series with Fibroblast [1] is “Non-Toxic”. Besides, the negative-log IC50 (pIC50) in series [2] is 4.40. Also, the result in the series listed under Homo sapiens [3] and in the series filed under Homo sapiens [4] was Active.

As to `Cc1ccc2nc(Nc3ccc4nc(C)sc4c3)nc(NCCCO)c2c1`, the negative logarithm of the Kd (pKd) in series [5] is 6.72; in series [9] it was below 4.70. For the same molecule, the outcome with Fibroblast [6], in the series with Fibroblast [11], in the series with Fibroblast [13] and in the series on Fibroblast [15] was inactive. Also, the outcome in the series with Fibroblast [7] and in the series on Fibroblast [10] was Active. Also, the Activity is 30% in the series filed under Homo sapiens [8], “Non-Toxic” in the series with Fibroblast [12] and 33% in the series filed under Homo sapiens [16]. Moreover, the inhibition in the series on Fibroblast [14] was 30%. In series [2], this molecule showed a pIC50 of 5.70.

With `Cc1ccc2nc(Nc3ccc4nc(NCCN(C)C)sc4c3)nc(NCCCO)c2c1`, the result in the series filed under Homo sapiens [8] and in the series filed under Homo sapiens [16] was inactive. Besides, the Activity entry in the series with Fibroblast [12] was “Non-Toxic”. Further, in series [2], the pIC50 was 5.40.

Consider `OCCCNc1nc(Nc2ccc3c(c2)OCCO3)nc2ccccc12`, for which the Activity result in the series on Fibroblast [1] was “Non-Toxic”; in the series listed under Homo sapiens [8], 50%; in the series listed under Homo sapiens [16] it was 12%. Besides, the negative-log IC50 (pIC50) in series [2] was 4.30. The result in the series listed under Homo sapiens [3] and in the series listed under Homo sapiens [4] was Active.
